From PubChem
ADAM10 inh = inhibitors of human ADAM10 | O14672 | inhibition, % at 7 µM | recombinant ADAM10, EDANS/DABCYL FRET peptide cleavage, 3 h | hit rate 0.62% among 370,000;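 active means inhibition above a per-campaign cutoff equal to the mean of compounds falling between control-based bounds plus 3 SD, cut at about 20% in these data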;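 further: 0% = DMSO wells while the 100% control is not disclosed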
Target sequence (O14672 214-748 limits assumed): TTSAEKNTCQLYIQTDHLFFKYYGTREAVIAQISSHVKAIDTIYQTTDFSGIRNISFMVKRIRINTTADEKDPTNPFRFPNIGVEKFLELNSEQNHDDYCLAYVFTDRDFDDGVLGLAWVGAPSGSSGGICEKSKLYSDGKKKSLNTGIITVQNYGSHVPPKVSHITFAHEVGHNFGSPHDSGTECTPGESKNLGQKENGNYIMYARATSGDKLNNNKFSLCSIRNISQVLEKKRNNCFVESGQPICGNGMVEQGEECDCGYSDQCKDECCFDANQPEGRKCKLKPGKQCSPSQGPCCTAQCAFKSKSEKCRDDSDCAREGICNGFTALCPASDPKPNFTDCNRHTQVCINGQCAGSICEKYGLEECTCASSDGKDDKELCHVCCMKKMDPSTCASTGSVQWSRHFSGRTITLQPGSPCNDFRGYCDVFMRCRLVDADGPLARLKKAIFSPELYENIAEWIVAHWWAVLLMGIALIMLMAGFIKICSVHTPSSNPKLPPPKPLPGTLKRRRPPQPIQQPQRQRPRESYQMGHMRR
aDG glyco up = alpha-DG glycosylation activation | Pro5-aDG cells, alpha-DG glycosylation AlphaScreen (IIH6); 0% Pro5, 100% B10-LARGE cell signal | activation, % at 10 µM | hit rate 0.22% among 360,000 | AID 624168;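 active means activation of at least 8% versus controls, or a plate z-score of at least 8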;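 further: Pro5 are CHO cells carrying HIG-tagged alpha-DG that lacks glycosylation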
MPTP inh = blocks calcium-induced mitochondrial swelling; AID 602449; hit rate 1.4% among 360,000; isolated mouse mitochondria, Ca2+ swelling absorbance, 30 min; inhibition, % at 10 µM;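 active means inhibition of 50% or more, scaled per plate between neutral and stimulator controls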;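 further: 0% = DMSO wells given calcium and 100% = 1 mM EGTA wells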
V-ATPase pH = alters yeast V-ATPase proton transport; S. cerevisiae, pHLuorin cytosolic pH fluorescence; response, % at 10 µM; hit rate 0.37% among 350,000; in the data active means response mostly above about 7.3%, no sharp cut-off; inactive means mostly below about 5.4%; further: actives read high
Hep lipid drop = hepatic lipid droplet formation modulation; hit rate 0.4% among 240,000; AID 1656; AML12 mouse hepatocytes, oleate lipid droplets, BODIPY imaging; inhibition, % at 6.5 µM;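 active means lipid droplet intensity inhibited by at least 50%, with more than 500 cells counted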
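Assay system: AML12 mouse liver cells | Compound: 6.5 µM single-point dosing | Schedule: Overnight exposure | Technique: Fluorescence imaging, 20x objective, two fields per well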
ADAM17 inh = ADAM17 inhibition, QFRET primary screen | recombinant ADAM17, EDANS/DABCYL FRET peptide cleavage | inhibition, % at 6.95 µM | P78536 | hit rate 0.83% among 370,000;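 active means inhibition above the mean of compounds lying between control limits plus 3 SD, set per campaign, cut at about 8.5% in these data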;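 further: 0% = DMSO-only wells as the low control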
Rh123 counter = Rhodamine 123 counter-screen of mitochondrial pore hits; inhibition, % at 10 µM; isolated mitochondria, membrane potential, Rhodamine 123 fluorescence; AID 624504; hit rate 78% among 5,000; shares compounds with MPTP inh; in the data active means inhibition above about 22%;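 further: 0% = DMSO vehicle and 100% = positive control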
MPTP abs DR = dose response confirmation of mitochondrial permeability transition pore inhibitors | hit rate 58% among 780 | AID 651561 | shares compounds with MPTP inh | isolated mitochondria swelling, absorbance | IC50, µM; in the data active means IC50 below about 20 µM
MPTP cs DR = counter-screen for mitochondrial permeability transition pore inhibitors, dose response. hit rate 49% among 780. shares compounds with MPTP inh. isolated mitochondria counterscreen, fluorescence read-out. IC50, µM; in the data active means IC50 below about 80 µM
An asterisk follows results filed as active; i = inactive; . = no result shown. Only some compounds are listed: those with a hit (about 3.1% of all), similar ones and a draw of the others.

SMILES	ADAM10 inh	aDG glyco up	MPTP inh	V-ATPase pH	Hep lipid drop	ADAM17 inh	Rh123 counter	others
S=C(Nc1ccccc1)Nc1ccc(Cl)cc1Cl	7	0	61*	-5	0	-2	79*
Cc1cc(C)cc(N(CC(=O)NC2CCC(C)CC2)S(=O)(=O)c2ccc(Br)s2)c1 (stereo unspecified)	2	.	.	.	.	2	.
CC1(c2ccccc2)CC(C)(C)N2C(=O)/C(=C3\SC(=S)NC3=O)c3cccc1c32 (stereo unspecified)	-4	0	102*	-2	16	-2	63*
CCOc1ccc(N/N=C(/C#N)C(N)=O)cc1	0	0	1	5	.	-5	.
Cn1nc(CC(=O)Nc2ccc3c(c2)CCC3)c2ccccc2c1=O	0	2	95*	-4	.	0	78*
NC(=S)n1[nH]c(-c2ccc([N+](=O)[O-])cc2)c(N=Nc2cccc(Cl)c2)c1=O	4	1	90*	6	-26	0	70*
CCCCC(CC)C(=O)Nc1ncc([N+](=O)[O-])s1 (stereo unspecified)	10	0	98*	0	-31	5	100*
CCCCNC(=O)C[C@H]1C[C@@]2(C(=O)OC)C(=C[C@H](C3CCCC3)O[C@@H]2C)N(CCC2=CCCCC2)C1=O	-6	.	.	.	.	2	.
CCCCC(=O)N(C)c1c(C)nc2ccc(C(=O)NCCOc3ccc(OC)cc3)cn12	-10	0	-2	.	.	-3	.
Cc1cc([N+](=O)[O-])ccc1NC(=O)/C=C/c1cccs1	8	0	83*	5	30	1	31*
COc1ccc(Cl)c(N2CCN(CCCNC(=O)Nc3ccc(C)cc3)CC2)c1	3	3	80*	-2	-12	-2	-9	MPTP abs DR=9.4*;MPTP cs DR=37*
COC(=O)c1ccc2c(=O)n(CCCCCC(=O)N3CCN(c4ccccc4)CC3)c(=O)[nH]c2c1	-4	0	64*	1	4	-5	46*
CCOc1ccc(Nc2c3ccccc3nc3ccccc23)cc1	-462	0	96*	-3	-82	-169	85*
CCOc1ccc(C(C)NC(=S)NCc2ccc(Cl)cc2)cc1 (stereo unspecified)	10	0	60*	-3	10	3	94*
Nc1cc(S(=O)(=O)N2CCCCC2)ccc1N1CCOCC1	-5	2	-2	-5	16	4	.
CCNc1nc(SCC(=O)OC)nc(N2CCOCC2)n1	0	0	0	3	.	-5	.
OC(c1ccc(F)c(F)c1)c1ncc(-c2cccc(C(F)(F)F)c2)[nH]1 (stereo unspecified)	13	2	9	.	.	8	.
COc1ccc(-n2c(COc3ccc(Cl)cc3)nnc2SCc2nc3ccccc3[nH]2)cc1	-3	.	.	.	.	2	.
Cc1cc(SCC(=O)N/N=C/c2ccc(O)c(O)c2O)c(C)cc1Br	14	1	92*	3	-6	2	57*
COc1cccc(NC(=O)Nc2ccc(C)c(Cl)c2)c1	-3	1	80*	5	19	-4	90*
CCCCCN1CCCCC(NC(=O)c2c(F)cccc2F)C1=O (stereo unspecified)	4	.	.	.	.	-2	.
O=C(Nc1ncc(S(=O)(=O)c2ccc([N+](=O)[O-])cc2)s1)c1cccc2ccccc12	-7	0	54*	-4	8	3	79*
COCOCCn1cc(CN2CCS(=O)(=O)N(Cc3ccc(-c4ccc(Cl)cc4)cc3)C(C(C)C)C2=O)nn1 (stereo unspecified)	4	0	0	1	.	3	.
Fc1cccc(NC(=S)NCc2ccccc2Cl)c1	1	0	86*	-1	-50	0	97*
O=C(COC(=O)c1cc(S(=O)(=O)Nc2ccccc2Cl)ccc1O)Nc1nc2ccccc2s1	0	0	90*	3	-6	-3	78*
SMILES	ADAM10 inh	aDG glyco up	MPTP inh	V-ATPase pH	Hep lipid drop	ADAM17 inh	Rh123 counter	others
O=C(Nc1ccc(F)cc1)OCc1cn(Cc2cccc(F)c2)nn1	2	.	.	.	.	-3	.
CN(C)Cc1ccccc1Sc1cccc2ccccc12	0	0	66*	0	-25	-1	6	MPTP abs DR=11*;MPTP cs DR=61*
COc1ccc(CNC(C)CCc2ccccc2)cc1 (stereo unspecified)	1	0	1	-1	-7	-4	.
O=C(c1ccccc1)N1CCC(c2nc(-c3ccc(S(=O)(=O)NCC4CCCO4)cc3)no2)CC1 (stereo unspecified)	6	2	53*	0	-4	-1	62*
ClCc1nc2ccccc2c2ccccc12	-4	0	64*	3	-2	-2	-6	MPTP abs DR=4.6*;MPTP cs DR=>80
O=c1[nH]nc(Cc2ccc(-c3cccc(Cl)c3)o2)c2ccccc12	-2	4	84*	-3	-9	-2	83*
CCOC(=O)c1ccc(NC(=O)c2ccc(CN3CCc4ccccc4C3)cc2)cc1	8	1	0	0	2	0	.
COc1ccc(Cn2ccc3ccc(-c4ccc5ccn(C(=O)c6ccccc6)c5c4)cc32)cc1	-67	.	.	.	.	-13	.
NCC12CC3CC(C1)CC(c1ccc(Cl)cc1)(C3)C2	-3	1	75*	2	4	-3	-13	MPTP abs DR=3.7*;MPTP cs DR=42*
Cc1cccc(Nc2nc(NCc3ccco3)nc(N)c2[N+](=O)[O-])c1	5	0	5	1	-3	-3	.
Nc1cc(S(=O)(=O)c2ccc(N3CCCCC3)c(N)c2)ccc1N1CCCCC1	-32	1	94*	-1	.	-4	105*
CC(OC(=O)c1ccc(F)cc1)C(=O)Nc1nc(-c2cccc([N+](=O)[O-])c2)cs1 (stereo unspecified)	-1	0	0	-3	-2	0	.
O=C(Nc1ccccc1N1CCCCC1)c1ccc(F)c(S(=O)(=O)N2CCOCC2)c1	4	0	-1	-1	.	4	.
COC(=O)[C@]12C[C@H](CC(=O)N3CCC(c4ccccc4)CC3)C(=O)N(CCc3ccc(OC)c(OC)c3)C1=C[C@H](C1CCCC1)O[C@@H]2C	6	.	.	.	.	7	.
Cc1ccc(S(=O)(=O)CC(=O)N(CCCN(C)C)c2nc3ccc(C)cc3s2)cc1	-4	0	90*	3	.	5	-12	MPTP abs DR=4.5*;MPTP cs DR=75*
Oc1ccc(-c2n[nH]c(C(F)(F)F)c2-c2ccccc2)c(O)c1	12	3	84*	5	-55	5	76*
COc1cccc(NC(=O)Nc2ccc3c(c2)N(C)C(=O)CS3)c1	10	0	88*	5	8	5	78*
O=C(NC(c1cccnc1)C(F)(F)F)c1cc(COc2ccc3c(c2)CCCC3)on1 (stereo unspecified)	17	1	100*	1	-21	8	86*
